# Compound activity: PubChem, Broad Institute
# FGF22 binding: binders of human FGF22 protein, primary screen, FGF22 synaptogenesis inhibitor project, biophysical, thermal shift, single point | Fibroblast growth factor 22 (Homo sapiens), Q9HCT0 | recombinant FGF22 thermal shift, SYPRO orange fluorescence; percent of sucrose octasulfate shift, DMSO zero | activity (Tm shift, normalised), % at 9.99 µM | actives 1.5% (n = 340,000) | AID 651658, 2012;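 active = mean Tm shift, scaled 0 neutral to 100 positive control, at about 1.3% or above, every replicate too, limit read from the data; inconclusive = no clear call, values can overlap the other calls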
# ERAP1 HTS inh: human ERAP1 aminopeptidase inhibitors, primary screen, biochemical, single point, plate reader. inhibition, % at 10.7 µM. recombinant ERAP1, Leu-AMC fluorescence, 60 min. actives 0.15% (n = 340,000);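 active = mean replicate inhibition of at least 30%, or all replicates individually reaching that 30% level; inactive = mean below 30% and not every replicate reaching it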
# Target sequence (Q9NZ08 whole entry, looked up): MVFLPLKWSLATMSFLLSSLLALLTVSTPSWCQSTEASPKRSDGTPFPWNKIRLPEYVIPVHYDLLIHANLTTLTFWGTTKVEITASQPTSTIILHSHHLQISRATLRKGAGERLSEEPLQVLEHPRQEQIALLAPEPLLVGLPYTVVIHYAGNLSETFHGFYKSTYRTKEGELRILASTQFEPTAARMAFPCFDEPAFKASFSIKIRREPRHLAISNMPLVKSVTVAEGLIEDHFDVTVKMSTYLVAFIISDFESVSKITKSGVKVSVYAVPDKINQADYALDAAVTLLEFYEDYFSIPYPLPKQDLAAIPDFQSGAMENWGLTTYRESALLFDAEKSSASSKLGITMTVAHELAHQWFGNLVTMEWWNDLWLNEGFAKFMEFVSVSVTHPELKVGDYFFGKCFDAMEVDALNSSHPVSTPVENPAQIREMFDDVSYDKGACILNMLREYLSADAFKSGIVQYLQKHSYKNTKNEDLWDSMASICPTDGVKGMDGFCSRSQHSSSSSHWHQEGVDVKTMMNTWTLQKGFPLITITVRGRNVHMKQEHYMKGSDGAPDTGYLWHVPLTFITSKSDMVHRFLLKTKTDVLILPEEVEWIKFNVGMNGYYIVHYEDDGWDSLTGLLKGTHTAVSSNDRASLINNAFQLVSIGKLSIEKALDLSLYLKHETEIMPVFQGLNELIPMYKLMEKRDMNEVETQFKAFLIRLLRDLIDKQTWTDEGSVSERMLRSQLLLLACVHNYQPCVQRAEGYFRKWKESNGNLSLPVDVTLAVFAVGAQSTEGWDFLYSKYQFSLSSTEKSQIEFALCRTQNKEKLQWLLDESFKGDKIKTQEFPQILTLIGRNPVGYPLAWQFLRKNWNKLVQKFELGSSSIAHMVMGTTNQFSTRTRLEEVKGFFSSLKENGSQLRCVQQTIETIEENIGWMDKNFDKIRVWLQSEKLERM
# DENV2 CPE: inhibitors of DENV2 cytopathic effect, primary screen, cell-based, plate reader, single concentration; DENV2-infected cells, cytopathic effect rescue; CPE inhibition, % at 9.99 µM; actives 1.7% (n = 350,000); AID 651640, 2012; in the data active = CPE inhibition above about 20%, passing the limit was not always enough; inconclusive = no clear call, values can overlap the other calls; tested in BHK-21 cells
# CFTR F508del cor: F508del CFTR correction, initial screen, CFBE line, single point; CFBE cells, YFP halide quenching; stimulated with forskolin plus potentiator P3; % fluorescence drop versus neutral controls; activity (quench increase), % at 7.58 µM; AID 720511, 2013; actives 0.36% (n = 350,000);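 active = mean added fluorescence quench of at least 8% versus neutral control, with both replicates also reaching 8%; inconclusive = only one of the mean or replicate conditions met; inactive = mean below 8% and not both replicates reaching 8%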;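 also: cells transiently co-express mutant CFTR-F508del with the halide-sensitive YFP; corrector assay measuring rescue of mutant channel to the surface after 24 h compound exposure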
# E-sel inducer: E-selectin induction in HUVECs, primary screen, imaging, HUVEC, immunofluorescence imaging, single point; normalized: neutral wells 0, TNF-alpha wells 100; activation, % at 7.58 µM; P16581; AID 686992, 2013; actives 0.37% (n = 260,000);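 active = mean E-selectin-positive cell signal at least 10% of the positive control, reached in at least 60% of replicates, without over 20% cell loss; inconclusive = no rule given, readout overlaps actives, possibly toxicity-flagged; inactive = the rest, including those meeting only one limit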
#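 Test system: HUVEC; input: 3,000 HUVEC/well; measured by: immunofluorescence imaging; read-out: % PE-positive cells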
# Numbers stand for hits; i = inactive; ? = inconclusive; nt = no result shown; + = active, no number; ! = not confirmed by another sample. The list is not random: actives were taken first. Their share in the collection is about 3.7%.
SMILES,FGF22 binding,ERAP1 HTS inh,DENV2 CPE,CFTR F508del cor,E-sel inducer
CC(=O)c1c(C)[nH]c(C(=O)OCC(=O)NCc2ccc(Cl)cc2)c1C,i,i,i,11.6,i
Cn1c(N)c(C(=O)N2CCN(c3ccccc3)CC2)c(=O)n(C)c1=O,i,i,37,i,nt
COc1ccccc1S(=O)(=O)N(C)C[C@@H]1Oc2cc(C#CCC(C)C)ccc2S(=O)(=O)N([C@@H](C)CO)C[C@@H]1C,nt,i,i,i,nt
C[C@@H]1CCCCO[C@H](CN(C)C(=O)Nc2cccc3ccccc23)[C@@H](C)CN([C@@H](C)CO)C(=O)c2cc(NS(=O)(=O)c3cn(C)cn3)ccc2O1,i,nt,89,i,i
Cc1cc(C)cc(NC(=O)Nc2ccc(-n3ccc(C(F)(F)F)n3)cc2)c1,i,i,i,i,46.2
O=S(=O)(c1ccccc1F)N1CC[C@@H]2[C@H]1c1cc(-c3cccc(F)c3)ccc1N[C@@H]2CO,nt,nt,nt,i,i
C[C@H](CO)N1C[C@H](C)[C@@H](CN(C)Cc2ccc(Oc3ccccc3)cc2)Oc2ccc(NC(=O)Cn3cnnn3)cc2CC1=O,i,i,105,i,i
CC(C)NC(=O)Nc1ccc2c(c1)CC(=O)N([C@@H](C)CO)C[C@H](C)[C@H](CN(C)Cc1ccc(C(=O)O)cc1)O2,i,i,i,i,42
COCC(=O)N(C)C[C@H]1Oc2cc(C3=CCCCC3)ccc2S(=O)(=O)N([C@H](C)CO)C[C@H]1C,i,i,i,i,i
COc1ccc(N2C(=O)C(CC(=O)Nc3ccccc3)N(CCc3ccc(OC)c(OC)c3)C2=O)cc1 (stereo unspecified),44,i,i,i,nt
CCNC(=O)C[C@@H]1CC[C@H]2[C@H](COc3ccc(NC(=O)c4cccs4)cc3C(=O)N2C)O1,i,i,i,i,i
Cc1onc(-c2ccccc2Cl)c1C(=O)N1CCN(c2cccc(Cl)c2)CC1,i,i,i,8.1,i
COc1ccc(S(=O)(=O)Nc2ccc3c(c2)C(=O)N([C@H](C)CO)C[C@H](C)[C@@H](CN(C)C(=O)Nc2ccc(C(F)(F)F)cc2)OCCCC[C@@H](C)O3)cc1,i,i,i,i,i
N/C(=N\OC(=O)c1ccco1)c1ccccn1,43,i,i,i,i
Cc1noc(C)c1NC(=O)N[C@H]1C=C[C@@H](CC(=O)N2CCN(C)CC2)O[C@@H]1CO,i,i,i,i,i
Clc1ccc(CSc2nncn2-c2ccc3c(c2)OCCO3)cc1,i,nt,i,11,nt
CN(C)Cc1ccccc1CNC(=O)c1ccc(Cl)c(S(=O)(=O)NC2CC2)c1,43,i,i,i,i
C=CCC12C=C(OC)C(=O)OC(OC)(C1O)[C@H](c1ccc3c(c1)OCO3)[C@H]2C (stereo partly specified),i,i,i,i,nt
COc1cc(/C=N/NC(=O)c2ccncc2)ccc1OC(C)=O,i,nt,i,i,i
CO[C@H]1CN(C)C(=O)c2ccc(NC(=O)C3CC3)cc2OC[C@H](C)N(CC2CCCC2)C[C@H]1C,i,i,?,i,i
C[C@@H]1CCCCO[C@H](CN(C)S(=O)(=O)c2ccc(F)cc2)[C@@H](C)CN([C@@H](C)CO)C(=O)c2cc(NS(C)(=O)=O)ccc2O1,i,i,29.4,i,i
N#C[C@H]1[C@@H](c2ccc(-c3cccc(F)c3)cc2)[C@@H](CO)N1C(=O)c1cccnc1,i,i,nt,i,i
C[C@H]1CN([C@@H](C)CO)C(=O)Cc2cc(NS(=O)(=O)c3ccc(F)cc3)ccc2O[C@@H]1CN(C)C(=O)NC1CCCCC1,i,i,i,i,i
COc1ccc(S(=O)(=O)N(C)C[C@H]2OCCCC[C@@H](C)Oc3ccc(NS(=O)(=O)c4cccs4)cc3C(=O)N([C@H](C)CO)C[C@H]2C)cc1,i,i,i,i,i
CNC[C@H]1Oc2c(NC(=O)Nc3ccc4c(c3)OCO4)cccc2C(=O)N([C@H](C)CO)C[C@H]1C,i,i,?,i,i
SMILES,FGF22 binding,ERAP1 HTS inh,DENV2 CPE,CFTR F508del cor,E-sel inducer
CC(O)CNc1nc(Cl)c(C#N)s1 (stereo unspecified),43.1,i,i,i,nt
C=CCn1c(SCC(=O)NCC)nnc1-c1cc2c(s1)CCC(CC)C2 (stereo unspecified),i,i,i,i,nt
COCC(=O)N[C@@H]1C=C[C@H](CC(=O)NCc2ccccc2OC)O[C@@H]1CO,i,i,i,i,i
CC(C)(C)c1ccc(OCC(=O)Nc2ccc3c4c(cccc24)C(=O)NC3=O)cc1,i,i,i,19.8,i
C[C@@H]1CN([C@@H](C)CO)C(=O)Cc2cc(NC(=O)Nc3cccc4ccccc34)ccc2O[C@@H]1CN(C)C(=O)NC1CCCCC1,i,i,i,i,i
CCC(=O)N1CC(=O)N2[C@H](C1)[C@@H](c1ccc(-c3ccccc3F)cc1)[C@@H]2CO,nt,nt,i,i,i
COc1cc2c(cc1OC)CN(C(=O)CCOc1ccccc1C)CC2,i,i,44.1,i,nt
C=CCN=c1scc(C)n1/N=C/c1ccc(O)c(O)c1,i,i,i,10.6,i
C[C@H]1CN([C@@H](C)CO)C(=O)c2cc(NC(=O)c3ccncc3)ccc2O[C@H]1CN(C)C(=O)Nc1ccccc1,i,i,64,i,i
Cc1ccccc1-c1cc(C(=O)O)nn1CC1CC(c2cccc([N+](=O)[O-])c2)=NO1 (stereo unspecified),i,nt,126,i,i
CC1CN(S(=O)(=O)c2cccc(C(=O)Nc3cc(Cl)ccc3N3CCOCC3)c2)CC(C)O1 (stereo unspecified),i,i,i,20,i
CC(C)NC(=O)N(C)C[C@H]1Oc2c(NC(=O)C3CC3)cccc2C(=O)N([C@H](C)CO)C[C@H]1C,i,i,42.2,i,i
COc1ccc(NC(=O)N(C)C[C@H]2OCCCC[C@H](C)Oc3ccc(NC(=O)c4ccncc4)cc3C(=O)N([C@@H](C)CO)C[C@@H]2C)cc1,i,nt,49,i,i
CCN(CC)CCCn1c2c(c(SCC(=O)Nc3ccc(F)c(F)c3)nc1=O)CCC2,i,i,i,i,i
CCOc1cc(/C=C\c2nc(O)c([N+](=O)[O-])c(=O)[nH]2)ccc1OC(C)C,i,i,i,i,i
COc1ccc(NC(=O)N(C)C[C@@H]2Oc3ccc(NC(=O)CCCCCC(=O)Nc4ccccc4N)cc3C(=O)N([C@H](C)CO)C[C@@H]2C)cc1,i,i,53,i,nt
C[C@@H]1CCCCO[C@@H](CN(C)C(=O)c2ccccc2)[C@H](C)CN([C@H](C)CO)C(=O)c2cc(NS(=O)(=O)c3ccc(F)cc3)ccc2O1,i,i,22.1,i,i
CNC[C@H]1Oc2ccc(NC(=O)Nc3ccc(OC)cc3)cc2CC(=O)N([C@H](C)CO)C[C@H]1C,i,i,i,i,nt
COc1ccc(C(=O)N2CCCCC2c2cc(C(=O)NCc3cccnc3)no2)cc1 (stereo unspecified),i,i,33,i,i
